The source of these data is ChEMBL document CHEMBL4673258, “Discovery of IPN60090, a Clinical Stage Selective Glutaminase-1 (GLS-1) Inhibitor with Excellent Pharmacokinetic and Physicochemical Properties” (J Med Chem, 2020).

A short description of series [1]: Half life in Sprague-Dawley rat at 0.3 mg/kg, iv by LC-MS/MS analysis. It counts as ADME, organism-based. The note with it: in vivo. In a few lines:
(§1)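 Bis-hydrochloride salt given to male Sprague-Dawley rats (200–300 g) or male beagle dogs (7–10 kg), fasted overnight and fed 4 h postdose. IV dose 0.3 mg/kg (rat dorsal foot vein, dog cephalic vein) or PO gavage 3 mg/kg.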

Series [2] in a line: Oral bioavailability in Beagle dog at 3 mg/kg administered via gavage by LC-MS/MS analysis. The class given is ADME, organism-based, Canis lupus familiaris. As to conditions: in vivo. In a few lines:
as §1

A short description of series [3]: Cmax in Beagle dog at 3 mg/kg, po administered via gavage by LC-MS/MS analysis. The note with it: in vivo. It counts as ADME, organism-based, Canis lupus familiaris. Details: route oral, dose 3 mg/kg. In a few lines:
(§2)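 Male beagle dogs (7–10 kg), fasted overnight and fed 4 h postdose, received the bis-hydrochloride salt at 3 mpk by oral gavage. Plasma concentrations by LC-MS/MS; Cmax and AUClast from the oral dose.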

Series [4] in a line: Half life in Beagle dog at 0.3 mg/kg, iv by LC-MS/MS analysis. It counts as ADME, organism-based, Canis lupus familiaris. The note with it: in vivo, 0.3 mg/kg. In a few lines:
as §1

Series [5] in a line: Volume of distribution at steady state in Beagle dog at 0.3 mg/kg, iv by LC-MS/MS analysis. The class given is ADME, organism-based, Canis lupus familiaris. The note with it: in vivo, 0.3 mg/kg. The method in brief: as §1
Series [6] can be described thus: Volume of distribution at steady state in Sprague-Dawley rat at 0.3 mg/kg, iv by LC-MS/MS analysis. It counts as ADME, organism-based. The note with it: in vivo. The method in brief:
as §1

Series [7] can be described thus: AUClast in Beagle dog at 3 mg/kg, po administered via gavage by LC-MS/MS analysis. Details: time 0 - last, route oral, dose 3 mg/kg. As to conditions: in vivo. The class given is ADME, organism-based, Canis lupus familiaris. In a few lines: as §2
Series [8] in a line: Cmax in Sprague-Dawley rat at 3 mg/kg, po administered via gavage by LC-MS/MS analysis. As to conditions: in vivo. Details: route oral, dose 3 mg/kg. It counts as ADME, organism-based. In a few lines:
(§3)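 Male Sprague-Dawley rats (200–300 g), fasted overnight and fed 4 h postdose, given the bis-hydrochloride salt at 3 mpk by oral gavage. Tail-vein blood into K2EDTA taken predose and at 0.083–24 h (0.083, 0.25, 0.5, 1, 2, 4, 8, 24 h). Plasma analysed by LC-MS/MS; Cmax and AUClast derived from the oral dose.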

Series [9] can be described thus: Oral bioavailability in Sprague-Dawley rat at 3 mg/kg administered via gavage by LC-MS/MS analysis. As to conditions: in vivo. The class given is ADME, organism-based. In a few lines:
as §1

The nature of series [10]: AUClast in Sprague-Dawley rat at 3 mg/kg, po administered via gavage by LC-MS/MS analysis. It counts as ADME, organism-based. Details: route oral, time 0 - last, dose 3 mg/kg. As to conditions: in vivo. The method in brief:
as §3

The conditions of series [11]: rat, microsomes, 0.75 h, 1 µM.
For series [12] the following is noted: human, microsomes, 0.75 h, 1 µM.

As for `CNC(=O)c1cn(C[C@H](F)CCc2ccc(NC(=O)Cc3cc(OC4CC(F)(F)C4)ccn3)nn2)nn1.Cl`, the t1/2 in series [1] was determined as 1.2 h; in series [4], 2.3 h. In addition, the values for the F in series [2] and in [9] were 34% and 48%, respectively. The highest concentration (Cmax) (commonly the highest concentration seen after dosing) came out at 2.7 µM in series [3] and 5.8 µM in [8]. Besides, the distribution volume (Vdss) (usually a proportionality between amount in the body and measured concentration, not a real space) in [5] amounted to 0.5 L/kg; in series [6] it was 0.2 L/kg. Further, the AUClast in series [7] worked out at 10 µM·h; in series [10], 16 µM·h.

On to `CNC(=O)c1cn(CCCCc2ccc(NC(=O)Cc3cc(OCC(F)(F)F)ccn3)nn2)nn1`, for which the CLH in series [11] stood at 0.4 mL/min.

With `O=C(Cc1cccc(OC(F)(F)F)c1)Nc1ccc(CCCCc2nnc(NC(=O)Cc3ccccn3)s2)nn1`, the CLH in series [11] worked out at 203 mL/min.

Turning to `O=C(Cc1ccccn1)Nc1ccc(CCCCn2cc(C(=O)NCc3cccc(OC(F)(F)F)c3)nn2)nn1`, in [11], the CLH came to 283 mL/min.

In series [11], `O=C(Cc1cccc(OC(F)(F)F)c1)Nc1ccc(CCCCn2cc(C(=O)NCc3ccccn3)nn2)nn1` registered a CLH of 162 mL/min.

On to `CNC(=O)c1cn(C[C@H](F)CCc2ccc(NC(=O)Cc3cc(C(F)(F)F)ccn3)nn2)nn1`, for which, in series [12], the CLH worked out at 0.2 mL/min.

In the case of `O=C(Cc1ccccc1)Nc1ccc(CCCCn2cc(C(=O)NCc3ccccc3)nn2)nn1`, in series [11], the CLH amounted to 128 mL/min.
